Experiments:
[1] = target: Serine/threonine-protein kinase 32B (Homo sapiens) (UniProt Q9NY57); experiment: Inhibition of YANK2 assessed as residual activity at 10 uM relative to control
[2] = target: TRAF2 and NCK-interacting protein kinase (Homo sapiens) (UniProt Q9UKE5); experiment: Inhibition of TNIK assessed as residual activity at 10 uM relative to control
[3] = target: Tyrosine-protein kinase Tec (Homo sapiens) (UniProt P42680); experiment: Inhibition of TEC assessed as residual activity at 10 uM relative to control
[4] = target: Serine/threonine-protein kinase TBK1 (Homo sapiens) (UniProt Q9UHD2); experiment: Inhibition of TBK1 assessed as residual activity at 10 uM relative to control
[5] = target: Casein kinase I isoform epsilon (Homo sapiens) (UniProt P49674); experiment: Inhibition of CSNK1E assessed as residual activity at 10 uM relative to control
Procedure, shortened: (§1)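 Competition kinase-binding assay (KINOMEscan) across a non-redundant panel of 329 kinases beyond the radiometric panel; residual binding expressed relative to control.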

[6] = target: Dual specificity protein kinase CLK3 (Homo sapiens) (UniProt P49761); experiment: Inhibition of CLK3 assessed as residual activity at 10 uM relative to control; procedure, shortened: as §1
[7] = target: Receptor-interacting serine/threonine-protein kinase 2 (Homo sapiens) (UniProt O43353); experiment: Inhibition of RIPK2 assessed as residual activity at 1 uM
[8] = target: Serine/threonine-protein kinase 3 (Homo sapiens) (UniProt Q13188); experiment: Inhibition of MST2 assessed as residual activity at 1 uM
[9] = target: Maternal embryonic leucine zipper kinase (Homo sapiens) (UniProt Q14680); experiment: Inhibition of MELK assessed as residual activity at 1 uM
[10] = target: Mitogen-activated protein kinase 1 (Homo sapiens) (UniProt P28482); experiment: Inhibition of ERK2 assessed as residual activity at 1 uM
Procedure, shortened: (§2)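 Radioactivity-based enzymatic activity assay of the named kinase, run as part of a 131-kinase specificity panel at the National Centre for Protein Kinase Profiling (Dundee). Residual activity was read at the stated single inhibitor concentration.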

[11] = target: Ephrin type-B receptor 4 (Homo sapiens) (UniProt P54760); experiment: Inhibition of EPH-B4 assessed as residual activity at 1 uM
Procedure, shortened: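 Standard radioactivity-based enzymatic kinase assays on a 131-kinase panel run by the Dundee profiling service; residual kinase activity recorded.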

[12] = target: T1, Serine/threonine-protein kinase STK11 (Homo sapiens) (UniProt Q15831); experiment: Inhibition of LKB1 assessed as residual activity at 10 uM relative to control
T1 sequence (whole entry): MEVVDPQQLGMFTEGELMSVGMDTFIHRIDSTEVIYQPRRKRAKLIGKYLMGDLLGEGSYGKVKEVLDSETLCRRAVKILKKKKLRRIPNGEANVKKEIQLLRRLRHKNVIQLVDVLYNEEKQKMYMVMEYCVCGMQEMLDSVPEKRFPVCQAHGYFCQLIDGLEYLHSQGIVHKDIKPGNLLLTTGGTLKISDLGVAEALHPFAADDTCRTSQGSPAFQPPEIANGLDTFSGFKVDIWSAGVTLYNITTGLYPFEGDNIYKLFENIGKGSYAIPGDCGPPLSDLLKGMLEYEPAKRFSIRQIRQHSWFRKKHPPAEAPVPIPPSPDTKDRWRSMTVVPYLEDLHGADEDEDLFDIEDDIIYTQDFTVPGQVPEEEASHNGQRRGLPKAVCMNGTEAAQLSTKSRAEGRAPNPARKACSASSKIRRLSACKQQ

[13] = target: Proto-oncogene tyrosine-protein kinase ROS (Homo sapiens) (UniProt P08922); experiment: Inhibition of ROS1 assessed as residual activity at 10 uM relative to control
[14] = target: Phosphatidylinositol 4-phosphate 5-kinase type-1 alpha (Homo sapiens) (UniProt Q99755); experiment: Inhibition of PIP5K1A assessed as residual activity at 10 uM relative to control
[15] = target: Tyrosine-protein kinase SYK (Homo sapiens) (UniProt P43405); experiment: Inhibition of SYK assessed as residual activity at 10 uM
[16] = target: Serine/threonine-protein kinase pim-1 (Homo sapiens) (UniProt P11309); experiment: Inhibition of PIM1 assessed as residual activity at 10 uM
[17] = target: Ribosomal protein S6 kinase alpha-5 (Homo sapiens) (UniProt O75582); experiment: Inhibition of MSK1 assessed as residual activity at 10 uM
[18] = target: Inhibitor of nuclear factor kappa-B kinase subunit epsilon (Homo sapiens) (UniProt Q14164); experiment: Inhibition of IKKe assessed as residual activity at 10 uM
[19] = target: Insulin-like growth factor 1 receptor (Homo sapiens) (UniProt P08069); experiment: Inhibition of IGF-1R assessed as residual activity at 10 uM; procedure, shortened: as §2
[20] = target: Focal adhesion kinase 1 (Homo sapiens) (UniProt Q05397); experiment: Inhibition of FAK assessed as residual activity at 10 uM relative to control
[21] = target: Myosin light chain kinase, smooth muscle (Homo sapiens) (UniProt Q15746); experiment: Inhibition of SmMLCK assessed as residual activity at 1 uM
[22] = target: Phosphorylase b kinase gamma catalytic chain, skeletal muscle/heart isoform (Homo sapiens) (UniProt Q16816); experiment: Inhibition of PHKG1 assessed as residual activity at 10 uM relative to control
[23] = target: Serine/threonine-protein kinase NLK (Homo sapiens) (UniProt Q9UBE8); experiment: Inhibition of NLK assessed as residual activity at 10 uM relative to control
[24] = target: Serine/threonine-protein kinase DCLK1 (Homo sapiens) (UniProt O15075); experiment: Inhibition of DCAMKL1 assessed as residual activity at 10 uM relative to control; procedure, shortened: as §1
Sequence of Serine/threonine-protein kinase DCLK1 (Homo sapiens) (O15075 whole entry): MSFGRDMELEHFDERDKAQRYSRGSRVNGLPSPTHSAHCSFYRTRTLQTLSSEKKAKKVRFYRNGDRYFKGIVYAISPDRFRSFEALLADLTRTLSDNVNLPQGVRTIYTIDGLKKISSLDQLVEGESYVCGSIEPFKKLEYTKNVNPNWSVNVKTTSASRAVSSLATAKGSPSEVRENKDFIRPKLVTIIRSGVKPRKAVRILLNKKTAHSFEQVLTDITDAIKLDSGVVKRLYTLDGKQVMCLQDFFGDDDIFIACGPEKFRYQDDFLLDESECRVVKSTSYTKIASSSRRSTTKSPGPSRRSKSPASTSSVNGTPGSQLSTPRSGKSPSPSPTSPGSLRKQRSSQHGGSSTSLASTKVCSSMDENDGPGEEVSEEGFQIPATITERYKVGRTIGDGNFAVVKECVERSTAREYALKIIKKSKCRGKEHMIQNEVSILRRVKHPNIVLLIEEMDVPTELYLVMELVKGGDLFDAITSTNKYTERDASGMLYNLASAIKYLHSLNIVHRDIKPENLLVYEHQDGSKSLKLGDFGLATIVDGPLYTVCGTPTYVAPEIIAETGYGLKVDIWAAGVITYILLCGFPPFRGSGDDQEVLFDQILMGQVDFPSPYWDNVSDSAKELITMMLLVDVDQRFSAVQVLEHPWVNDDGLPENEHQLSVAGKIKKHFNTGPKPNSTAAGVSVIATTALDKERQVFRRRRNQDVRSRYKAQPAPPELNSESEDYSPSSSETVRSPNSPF

Sequence of Casein kinase I isoform epsilon (Homo sapiens) (P49674 whole entry, looked up, canonical isoform): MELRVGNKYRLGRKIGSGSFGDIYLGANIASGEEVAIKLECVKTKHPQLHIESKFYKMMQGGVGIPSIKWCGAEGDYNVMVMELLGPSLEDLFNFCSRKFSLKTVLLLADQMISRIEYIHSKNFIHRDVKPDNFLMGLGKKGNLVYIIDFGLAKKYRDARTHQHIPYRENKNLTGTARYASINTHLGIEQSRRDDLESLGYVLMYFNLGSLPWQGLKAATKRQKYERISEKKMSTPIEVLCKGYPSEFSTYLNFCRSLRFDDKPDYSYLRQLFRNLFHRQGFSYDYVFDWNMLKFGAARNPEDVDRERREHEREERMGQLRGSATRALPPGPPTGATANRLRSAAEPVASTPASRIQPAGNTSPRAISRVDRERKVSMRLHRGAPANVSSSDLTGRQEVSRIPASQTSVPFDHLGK
Sequence of Receptor-interacting serine/threonine-protein kinase 2 (Homo sapiens) (O43353 whole entry): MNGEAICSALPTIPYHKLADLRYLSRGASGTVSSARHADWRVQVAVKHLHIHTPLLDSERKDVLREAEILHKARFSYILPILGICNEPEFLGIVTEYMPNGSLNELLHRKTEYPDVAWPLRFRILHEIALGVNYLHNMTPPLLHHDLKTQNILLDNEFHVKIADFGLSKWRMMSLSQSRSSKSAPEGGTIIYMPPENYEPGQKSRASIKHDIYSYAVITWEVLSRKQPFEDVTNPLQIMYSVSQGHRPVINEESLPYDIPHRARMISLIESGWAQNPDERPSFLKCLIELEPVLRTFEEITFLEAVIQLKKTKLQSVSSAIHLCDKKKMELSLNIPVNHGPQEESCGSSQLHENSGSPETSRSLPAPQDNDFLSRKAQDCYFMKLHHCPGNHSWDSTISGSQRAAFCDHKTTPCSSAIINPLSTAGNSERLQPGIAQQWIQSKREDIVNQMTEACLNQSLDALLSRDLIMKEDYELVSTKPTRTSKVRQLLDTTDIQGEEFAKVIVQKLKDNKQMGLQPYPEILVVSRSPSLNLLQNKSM
Sequence of Dual specificity protein kinase CLK3 (Homo sapiens) (P49761 whole entry, looked up): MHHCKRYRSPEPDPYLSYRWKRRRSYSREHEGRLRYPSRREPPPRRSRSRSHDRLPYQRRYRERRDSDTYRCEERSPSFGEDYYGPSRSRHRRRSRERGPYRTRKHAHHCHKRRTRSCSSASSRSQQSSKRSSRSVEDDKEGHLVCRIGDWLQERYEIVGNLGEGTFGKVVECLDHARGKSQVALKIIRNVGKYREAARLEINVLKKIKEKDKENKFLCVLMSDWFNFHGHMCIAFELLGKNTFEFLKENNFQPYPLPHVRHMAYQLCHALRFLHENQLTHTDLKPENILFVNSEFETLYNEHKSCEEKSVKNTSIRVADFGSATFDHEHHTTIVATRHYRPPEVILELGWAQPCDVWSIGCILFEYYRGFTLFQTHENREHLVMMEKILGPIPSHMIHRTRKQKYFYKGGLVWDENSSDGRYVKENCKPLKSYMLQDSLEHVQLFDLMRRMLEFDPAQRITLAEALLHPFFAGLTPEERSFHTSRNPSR
Sequence of Serine/threonine-protein kinase 32B (Homo sapiens) (Q9NY57 whole entry): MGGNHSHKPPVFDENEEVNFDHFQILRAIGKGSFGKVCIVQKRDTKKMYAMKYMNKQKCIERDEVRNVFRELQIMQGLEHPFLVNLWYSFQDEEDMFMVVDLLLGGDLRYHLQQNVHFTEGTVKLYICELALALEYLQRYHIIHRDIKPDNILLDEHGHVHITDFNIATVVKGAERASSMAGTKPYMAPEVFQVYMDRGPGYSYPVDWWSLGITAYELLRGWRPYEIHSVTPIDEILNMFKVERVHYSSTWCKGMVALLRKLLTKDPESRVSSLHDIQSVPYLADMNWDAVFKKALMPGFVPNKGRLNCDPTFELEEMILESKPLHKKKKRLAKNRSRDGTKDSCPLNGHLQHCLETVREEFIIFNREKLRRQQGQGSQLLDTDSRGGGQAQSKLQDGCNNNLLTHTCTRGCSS
Sequence of Phosphorylase b kinase gamma catalytic chain, skeletal muscle/heart isoform (Homo sapiens) (Q16816 whole entry, looked up, canonical isoform): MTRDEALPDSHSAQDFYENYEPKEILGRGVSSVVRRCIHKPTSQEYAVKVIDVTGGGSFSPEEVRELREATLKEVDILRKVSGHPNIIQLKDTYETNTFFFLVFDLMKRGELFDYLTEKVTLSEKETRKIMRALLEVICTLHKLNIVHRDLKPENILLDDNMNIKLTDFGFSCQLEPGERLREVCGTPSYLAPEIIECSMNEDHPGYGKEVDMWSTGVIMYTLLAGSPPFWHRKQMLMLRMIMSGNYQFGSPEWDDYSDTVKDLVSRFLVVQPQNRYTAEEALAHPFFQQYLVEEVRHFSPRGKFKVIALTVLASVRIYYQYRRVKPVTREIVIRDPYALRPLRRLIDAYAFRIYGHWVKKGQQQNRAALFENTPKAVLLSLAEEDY
Sequence of Serine/threonine-protein kinase NLK (Homo sapiens) (Q9UBE8 whole entry): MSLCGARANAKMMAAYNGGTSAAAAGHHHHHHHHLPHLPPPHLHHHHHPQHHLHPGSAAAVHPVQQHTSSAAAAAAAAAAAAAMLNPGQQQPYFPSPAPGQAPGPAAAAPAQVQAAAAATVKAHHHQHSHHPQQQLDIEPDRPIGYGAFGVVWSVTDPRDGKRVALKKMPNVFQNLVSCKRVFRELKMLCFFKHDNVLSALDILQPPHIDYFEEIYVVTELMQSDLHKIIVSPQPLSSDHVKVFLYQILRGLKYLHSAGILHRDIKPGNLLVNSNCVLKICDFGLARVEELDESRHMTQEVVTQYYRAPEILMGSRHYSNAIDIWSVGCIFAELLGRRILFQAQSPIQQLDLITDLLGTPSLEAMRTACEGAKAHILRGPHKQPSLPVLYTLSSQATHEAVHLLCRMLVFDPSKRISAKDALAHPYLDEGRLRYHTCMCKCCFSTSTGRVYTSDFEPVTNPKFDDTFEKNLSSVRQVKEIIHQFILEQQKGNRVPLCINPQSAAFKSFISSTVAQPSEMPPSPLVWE
Sequence of Mitogen-activated protein kinase 1 (Homo sapiens) (P28482 whole entry): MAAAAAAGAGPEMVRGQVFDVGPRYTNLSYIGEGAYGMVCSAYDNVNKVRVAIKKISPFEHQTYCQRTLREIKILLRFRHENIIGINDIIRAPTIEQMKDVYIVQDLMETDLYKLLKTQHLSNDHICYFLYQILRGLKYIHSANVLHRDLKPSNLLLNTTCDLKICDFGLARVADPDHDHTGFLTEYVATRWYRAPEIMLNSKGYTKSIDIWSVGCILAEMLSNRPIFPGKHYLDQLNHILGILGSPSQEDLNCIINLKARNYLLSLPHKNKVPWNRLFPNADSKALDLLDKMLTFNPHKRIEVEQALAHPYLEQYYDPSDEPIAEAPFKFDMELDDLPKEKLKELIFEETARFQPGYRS
Sequence of Serine/threonine-protein kinase 3 (Homo sapiens) (Q13188 whole entry): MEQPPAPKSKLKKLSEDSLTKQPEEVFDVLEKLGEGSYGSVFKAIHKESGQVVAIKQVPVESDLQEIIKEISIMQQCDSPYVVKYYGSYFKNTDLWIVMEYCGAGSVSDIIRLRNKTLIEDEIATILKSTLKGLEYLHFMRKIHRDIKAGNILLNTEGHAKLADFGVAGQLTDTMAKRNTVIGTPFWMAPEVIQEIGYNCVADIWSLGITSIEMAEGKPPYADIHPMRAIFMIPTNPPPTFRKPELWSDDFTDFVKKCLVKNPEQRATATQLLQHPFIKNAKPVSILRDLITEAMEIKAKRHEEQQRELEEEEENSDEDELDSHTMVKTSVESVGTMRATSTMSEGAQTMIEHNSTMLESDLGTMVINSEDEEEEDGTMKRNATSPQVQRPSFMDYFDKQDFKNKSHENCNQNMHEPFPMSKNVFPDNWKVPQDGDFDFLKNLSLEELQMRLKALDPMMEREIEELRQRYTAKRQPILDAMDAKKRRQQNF
Sequence of Serine/threonine-protein kinase pim-1 (Homo sapiens) (P11309 whole entry, looked up): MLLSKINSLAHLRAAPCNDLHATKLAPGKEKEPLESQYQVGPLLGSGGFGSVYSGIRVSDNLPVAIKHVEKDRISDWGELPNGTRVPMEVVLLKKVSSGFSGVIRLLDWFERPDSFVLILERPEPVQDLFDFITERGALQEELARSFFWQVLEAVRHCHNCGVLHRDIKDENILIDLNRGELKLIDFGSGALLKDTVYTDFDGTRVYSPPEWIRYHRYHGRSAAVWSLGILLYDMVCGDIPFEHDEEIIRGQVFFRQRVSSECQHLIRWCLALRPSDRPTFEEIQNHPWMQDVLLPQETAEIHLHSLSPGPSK

SMILES: O=C(Nc1cccnc1)c1cc(-c2ccnc(F)c2)ccc1OCc1ccccc1
- Activity [1]: 79%
- Activity [2]: 74%
- Activity [3]: 53%
- Activity [4]: 68%
- Activity [5]: 31%
- Activity [6]: 58%
- Activity [7]: 59%
- Activity [8]: 103%
- Activity [9]: 102%
- Activity [10]: 104%
- Activity [11]: 118%
- Activity [12]: 71%
- Activity [13]: 73%
- Activity [14]: 73%
- Activity [15]: 125%
- Activity [16]: 109%
- Activity [17]: 120%
- Activity [18]: 102%
- Activity [19]: 117%
- Activity [20]: 63%
- Activity [21]: 32%
- Activity [22]: 80%
- Activity [23]: 65%
- Activity [24]: 57%

— ChEMBL document CHEMBL2203081 (Bioorg Med Chem Lett, 2012)
